# Tested on: U2OS
# Test: Multiplex assay against U2OS
# Type: toxicity, cell-based
# Conditions: human
# Procedure, shortened: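 Live cells carried four stains from seeding: Hoechst33342, BioTracker Green Microtubule Cytoskeleton Dye, MitoTracker Red and Annexin V Alexa Fluor 680. They were imaged on a CQ1 microscope at 37°C and 5% CO2 after compound addition. Using CellPathfinder machine-learning gating, cells were split into Hoechst high-intensity objects or normal cells, normal cells into healthy, pyknosed or fragmented nuclei, and pyknosed cells into mitotic or apoptotic; tubulin, mitochondrial-mass and membrane-permeability phenotypes are per cents of healthy-nucleus cells.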
# [1] = 12 h, 1 µM, compound concentration 1 uM, replicate 1
# [2] = 12 h, 1 µM, compound concentration 1 uM, replicate 2
# [3] = 12 h, 10 µM, compound concentration 10 uM, replicate 1
# [4] = 12 h, 10 µM, compound concentration 10 uM, replicate 2
# [5] = 24 h, 1 µM, compound concentration 1 uM, replicate 1
# [6] = 24 h, 1 µM, compound concentration 1 uM, replicate 2
# [7] = 24 h, 10 µM, compound concentration 10 uM, replicate 1
# [8] = 24 h, 10 µM, compound concentration 10 uM, replicate 2
# [9] = 48 h, 1 µM, compound concentration 1 uM, replicate 1
# [10] = 48 h, 1 µM, compound concentration 1 uM, replicate 2
# [11] = 48 h, 10 µM, compound concentration 10 uM, replicate 1
# [12] = 48 h, 10 µM, compound concentration 10 uM, replicate 2
smiles,measurement,setting,value
Cl.N=C(N)NC(=O)Cc1c(Cl)cccc1Cl [GUANFACINE HYDROCHLORIDE],Population Apoptotic (%),[1],80%
same,Population Fragmented Nuclei (%),[1],28%
same,Population Healthy Nuclei (%),[1],55%
same,Population Hoechst High Intensity Objects (%),[1],4%
same,Population Membrane Permeable-Phenotype (%),[1],5%
same,Population Mitochondria Different-Phenotype (%),[1],1%
same,Population Mitotic Cells (%),[1],19%
same,Population Normal (%),[1],95%
same,Population Pyknosed Nuclei (%),[1],16%
same,Population Tubulin-Different-Phenotype (%),[1],2%
same,Total Cell Count,[1],165
same,Population Apoptotic (%),[2],100%
same,Population Fragmented Nuclei (%),[2],20%
same,Population Healthy Nuclei (%),[2],72%
same,Population Hoechst High Intensity Objects (%),[2],2%
same,Population Membrane Permeable-Phenotype (%),[2],8%
same,Population Mitochondria Different-Phenotype (%),[2],2%
same,Population Mitotic Cells (%),[2],0%
same,Population Normal (%),[2],97%
same,Population Pyknosed Nuclei (%),[2],7%
same,Population Tubulin-Different-Phenotype (%),[2],6%
same,Total Cell Count,[2],129
same,Population Apoptotic (%),[3],87%
same,Population Fragmented Nuclei (%),[3],27%
same,Population Healthy Nuclei (%),[3],61%
same,Population Hoechst High Intensity Objects (%),[3],1%
same,Population Membrane Permeable-Phenotype (%),[3],10%
same,Population Mitochondria Different-Phenotype (%),[3],3%
same,Population Mitotic Cells (%),[3],12%
same,Population Normal (%),[3],98%
same,Population Pyknosed Nuclei (%),[3],11%
same,Population Tubulin-Different-Phenotype (%),[3],7%
same,Total Cell Count,[3],280
same,Population Apoptotic (%),[4],77%
same,Population Fragmented Nuclei (%),[4],18%
same,Population Healthy Nuclei (%),[4],74%
same,Population Membrane Permeable-Phenotype (%),[4],12%
same,Population Mitochondria Different-Phenotype (%),[4],7%
same,Population Mitotic Cells (%),[4],22%
same,Population Pyknosed Nuclei (%),[4],7%
same,Population Tubulin-Different-Phenotype (%),[4],10%
same,Total Cell Count,[4],130
same,Population Apoptotic (%),[5],75%
same,Population Fragmented Nuclei (%),[5],32%
same,Population Healthy Nuclei (%),[5],56%
same,Population Hoechst High Intensity Objects (%),[5],3%
same,Population Membrane Permeable-Phenotype (%),[5],5%
same,Population Mitochondria Different-Phenotype (%),[5],3%
same,Population Mitotic Cells (%),[5],25%
same,Population Normal (%),[5],96%
same,Population Pyknosed Nuclei (%),[5],10%
same,Population Tubulin-Different-Phenotype (%),[5],2%
same,Total Cell Count,[5],194
same,Population Apoptotic (%),[6],83%
same,Population Fragmented Nuclei (%),[6],18%
same,Population Healthy Nuclei (%),[6],74%
same,Population Hoechst High Intensity Objects (%),[6],0%
same,Population Membrane Permeable-Phenotype (%),[6],8%
same,Population Mitochondria Different-Phenotype (%),[6],4%
same,Population Mitotic Cells (%),[6],16%
same,Population Normal (%),[6],99%
same,Population Pyknosed Nuclei (%),[6],7%
same,Population Tubulin-Different-Phenotype (%),[6],5%
same,Total Cell Count,[6],160
same,Population Apoptotic (%),[7],84%
same,Population Fragmented Nuclei (%),[7],25%
same,Population Healthy Nuclei (%),[7],64%
same,Population Hoechst High Intensity Objects (%),[7],0%
same,Population Membrane Permeable-Phenotype (%),[7],9%
same,Population Mitochondria Different-Phenotype (%),[7],2%
same,Population Mitotic Cells (%),[7],15%
same,Population Normal (%),[7],99%
same,Population Pyknosed Nuclei (%),[7],9%
same,Population Tubulin-Different-Phenotype (%),[7],4%
same,Total Cell Count,[7],326
same,Population Apoptotic (%),[8],83%
same,Population Fragmented Nuclei (%),[8],15%
same,Population Healthy Nuclei (%),[8],76%
same,Population Hoechst High Intensity Objects (%),[8],2%
same,Population Membrane Permeable-Phenotype (%),[8],10%
same,Population Mitochondria Different-Phenotype (%),[8],4%
same,Population Mitotic Cells (%),[8],16%
same,Population Normal (%),[8],97%
same,Population Pyknosed Nuclei (%),[8],7%
same,Population Tubulin-Different-Phenotype (%),[8],5%
same,Total Cell Count,[8],160
same,Population Apoptotic (%),[9],89%
same,Population Fragmented Nuclei (%),[9],28%
same,Population Healthy Nuclei (%),[9],60%
same,Population Hoechst High Intensity Objects (%),[9],2%
same,Population Membrane Permeable-Phenotype (%),[9],4%
same,Population Mitochondria Different-Phenotype (%),[9],3%
same,Population Mitotic Cells (%),[9],10%
same,Population Normal (%),[9],97%
same,Population Pyknosed Nuclei (%),[9],10%
same,Population Tubulin-Different-Phenotype (%),[9],3%
same,Total Cell Count,[9],262
same,Population Apoptotic (%),[10],90%
same,Population Fragmented Nuclei (%),[10],16%
same,Population Healthy Nuclei (%),[10],73%
same,Population Hoechst High Intensity Objects (%),[10],3%
same,Population Membrane Permeable-Phenotype (%),[10],8%
same,Population Mitochondria Different-Phenotype (%),[10],4%
same,Population Mitotic Cells (%),[10],9%
same,Population Normal (%),[10],96%
same,Population Tubulin-Different-Phenotype (%),[10],6%
same,Total Cell Count,[10],217
same,Population Apoptotic (%),[11],90%
same,Population Fragmented Nuclei (%),[11],21%
same,Population Healthy Nuclei (%),[11],68%
same,Population Hoechst High Intensity Objects (%),[11],2%
same,Population Membrane Permeable-Phenotype (%),[11],8%
same,Population Mitochondria Different-Phenotype (%),[11],3%
same,Population Mitotic Cells (%),[11],9%
same,Population Normal (%),[11],97%
same,Population Pyknosed Nuclei (%),[11],10%
same,Population Tubulin-Different-Phenotype (%),[11],4%
same,Total Cell Count,[11],440
same,Population Apoptotic (%),[12],95%
same,Population Fragmented Nuclei (%),[12],14%
same,Population Healthy Nuclei (%),[12],74%
same,Population Hoechst High Intensity Objects (%),[12],1%
same,Population Membrane Permeable-Phenotype (%),[12],10%
same,Population Mitochondria Different-Phenotype (%),[12],1%
same,Population Mitotic Cells (%),[12],4%
same,Population Normal (%),[12],98%
same,Population Pyknosed Nuclei (%),[12],11%
same,Population Tubulin-Different-Phenotype (%),[12],3%
same,Total Cell Count,[12],213

# Source: ChEMBL document CHEMBL5058577, “EUbOPEN Chemogenomics Library 2 (Multiplex)” (2022)
